# Experimental data: ChEMBL document CHEMBL4689842, “EUbOPEN Chemogenomics Library wave 1” (2021)
# Test system: U2OS
# Assay: Multiplex assay against U2OS
# Assay type: toxicity, cell-based
# Conditions: human
# Procedure, shortened: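 Live cells carried four stains from seeding: Hoechst33342, BioTracker Green Microtubule Cytoskeleton Dye, MitoTracker Red and Annexin V Alexa Fluor 680. They were imaged on a CQ1 microscope at 37°C and 5% CO2 after compound addition. Using CellPathfinder machine-learning gating, cells were split into Hoechst high-intensity objects or normal cells, normal cells into healthy, pyknosed or fragmented nuclei, and pyknosed cells into mitotic or apoptotic; tubulin, mitochondrial-mass and membrane-permeability phenotypes are per cents of healthy-nucleus cells.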
# [1] = 12 h, 1 µM, compound concentration 1 uM, replicate 1
# [2] = 12 h, 1 µM, compound concentration 1 uM, replicate 2
# [3] = 12 h, 10 µM, compound concentration 10 uM, replicate 1
# [4] = 12 h, 10 µM, compound concentration 10 uM, replicate 2
# [5] = 24 h, 1 µM, compound concentration 1 uM, replicate 1
# [6] = 24 h, 1 µM, compound concentration 1 uM, replicate 2
# [7] = 24 h, 10 µM, compound concentration 10 uM, replicate 1
# [8] = 24 h, 10 µM, compound concentration 10 uM, replicate 2
# [9] = 48 h, 1 µM, compound concentration 1 uM, replicate 1
# [10] = 48 h, 1 µM, compound concentration 1 uM, replicate 2
# [11] = 48 h, 10 µM, compound concentration 10 uM, replicate 1
# [12] = 48 h, 10 µM, compound concentration 10 uM, replicate 2
compound,measurement,setting,value
CN1CCN(c2ccc(OC(F)(F)F)c(Nc3ncc4c(n3)-c3c(c(C(N)=O)nn3CCO)CC4)c2)CC1 [ONVANSERTIB],Population Apoptotic (%),[1],36%
same,Population Fragmented Nuclei (%),[1],14%
same,Population Healthy Nuclei (%),[1],78%
same,Population Hoechst High Intensity Objects (%),[1],6%
same,Population Membrane Permeable-Phenotype (%),[1],11%
same,Population Mitochondria Different-Phenotype (%),[1],10%
same,Population Mitotic Cells (%),[1],63%
same,Population Normal (%),[1],94%
same,Population Pyknosed Nuclei (%),[1],7%
same,Population Tubulin-Different-Phenotype (%),[1],13%
same,Total Cell Count,[1],569
same,Population Apoptotic (%),[2],25%
same,Population Fragmented Nuclei (%),[2],11%
same,Population Healthy Nuclei (%),[2],80%
same,Population Hoechst High Intensity Objects (%),[2],14%
same,Population Membrane Permeable-Phenotype (%),[2],0%
same,Population Mitochondria Different-Phenotype (%),[2],14%
same,Population Mitotic Cells (%),[2],75%
same,Population Normal (%),[2],85%
same,Population Tubulin-Different-Phenotype (%),[2],16%
same,Total Cell Count,[2],66
same,Population Apoptotic (%),[3],72%
same,Population Fragmented Nuclei (%),[3],10%
same,Population Healthy Nuclei (%),[3],79%
same,Population Hoechst High Intensity Objects (%),[3],6%
same,Population Membrane Permeable-Phenotype (%),[3],3%
same,Population Mitochondria Different-Phenotype (%),[3],77%
same,Population Mitotic Cells (%),[3],27%
same,Population Normal (%),[3],93%
same,Population Pyknosed Nuclei (%),[3],10%
same,Population Tubulin-Different-Phenotype (%),[3],84%
same,Total Cell Count,[3],150
same,Population Apoptotic (%),[4],40%
same,Population Fragmented Nuclei (%),[4],9%
same,Population Healthy Nuclei (%),[4],78%
same,Population Hoechst High Intensity Objects (%),[4],19%
same,Population Membrane Permeable-Phenotype (%),[4],0%
same,Population Mitochondria Different-Phenotype (%),[4],84%
same,Population Mitotic Cells (%),[4],60%
same,Population Normal (%),[4],80%
same,Population Pyknosed Nuclei (%),[4],12%
same,Population Tubulin-Different-Phenotype (%),[4],78%
same,Total Cell Count,[4],61
same,Population Apoptotic (%),[5],35%
same,Population Fragmented Nuclei (%),[5],14%
same,Population Healthy Nuclei (%),[5],73%
same,Population Hoechst High Intensity Objects (%),[5],7%
same,Population Membrane Permeable-Phenotype (%),[5],12%
same,Population Mitochondria Different-Phenotype (%),[5],17%
same,Population Mitotic Cells (%),[5],64%
same,Population Normal (%),[5],92%
same,Population Pyknosed Nuclei (%),[5],12%
same,Population Tubulin-Different-Phenotype (%),[5],18%
same,Total Cell Count,[5],962
same,Population Apoptotic (%),[6],57%
same,Population Fragmented Nuclei (%),[6],21%
same,Population Healthy Nuclei (%),[6],65%
same,Population Hoechst High Intensity Objects (%),[6],5%
same,Population Membrane Permeable-Phenotype (%),[6],5%
same,Population Mitochondria Different-Phenotype (%),[6],32%
same,Population Mitotic Cells (%),[6],42%
same,Population Normal (%),[6],94%
same,Population Pyknosed Nuclei (%),[6],13%
same,Population Tubulin-Different-Phenotype (%),[6],11%
same,Total Cell Count,[6],73
same,Population Apoptotic (%),[7],82%
same,Population Healthy Nuclei (%),[7],79%
same,Population Hoechst High Intensity Objects (%),[7],4%
same,Population Membrane Permeable-Phenotype (%),[7],1%
same,Population Mitochondria Different-Phenotype (%),[7],77%
same,Population Mitotic Cells (%),[7],17%
same,Population Normal (%),[7],95%
same,Population Pyknosed Nuclei (%),[7],9%
same,Population Tubulin-Different-Phenotype (%),[7],53%
same,Total Cell Count,[7],151
same,Population Apoptotic (%),[8],40%
same,Population Fragmented Nuclei (%),[8],11%
same,Population Healthy Nuclei (%),[8],77%
same,Population Hoechst High Intensity Objects (%),[8],16%
same,Population Membrane Permeable-Phenotype (%),[8],5%
same,Population Mitochondria Different-Phenotype (%),[8],82%
same,Population Mitotic Cells (%),[8],60%
same,Population Normal (%),[8],83%
same,Population Pyknosed Nuclei (%),[8],11%
same,Population Tubulin-Different-Phenotype (%),[8],55%
same,Total Cell Count,[8],55
same,Population Apoptotic (%),[9],62%
same,Population Fragmented Nuclei (%),[9],25%
same,Population Healthy Nuclei (%),[9],56%
same,Population Hoechst High Intensity Objects (%),[9],5%
same,Population Membrane Permeable-Phenotype (%),[9],14%
same,Population Mitochondria Different-Phenotype (%),[9],49%
same,Population Mitotic Cells (%),[9],37%
same,Population Normal (%),[9],94%
same,Population Pyknosed Nuclei (%),[9],18%
same,Population Tubulin-Different-Phenotype (%),[9],13%
same,Total Cell Count,[9],1338
same,Population Apoptotic (%),[10],53%
same,Population Fragmented Nuclei (%),[10],27%
same,Population Healthy Nuclei (%),[10],45%
same,Population Hoechst High Intensity Objects (%),[10],6%
same,Population Membrane Permeable-Phenotype (%),[10],24%
same,Population Mitochondria Different-Phenotype (%),[10],48%
same,Population Mitotic Cells (%),[10],46%
same,Population Normal (%),[10],93%
same,Population Pyknosed Nuclei (%),[10],27%
same,Population Tubulin-Different-Phenotype (%),[10],12%
same,Total Cell Count,[10],97
same,Population Apoptotic (%),[11],91%
same,Population Fragmented Nuclei (%),[11],17%
same,Population Healthy Nuclei (%),[11],63%
same,Population Hoechst High Intensity Objects (%),[11],2%
same,Population Membrane Permeable-Phenotype (%),[11],5%
same,Population Mitochondria Different-Phenotype (%),[11],60%
same,Population Mitotic Cells (%),[11],8%
same,Population Normal (%),[11],97%
same,Population Pyknosed Nuclei (%),[11],19%
same,Population Tubulin-Different-Phenotype (%),[11],43%
same,Total Cell Count,[11],153
same,Population Apoptotic (%),[12],57%
same,Population Fragmented Nuclei (%),[12],20%
same,Population Hoechst High Intensity Objects (%),[12],10%
same,Population Membrane Permeable-Phenotype (%),[12],28%
same,Population Mitochondria Different-Phenotype (%),[12],67%
same,Population Mitotic Cells (%),[12],42%
same,Population Normal (%),[12],89%
same,Population Pyknosed Nuclei (%),[12],15%
same,Population Tubulin-Different-Phenotype (%),[12],57%
same,Total Cell Count,[12],59
